How the values were obtained:
[1] = Displacement of [3H]epibatidine from nAChRalpha, beta in rat cerebral cortex; format: tissue-based
Outline: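 Washed male rat cerebral cortex homogenate, 3 mg wet weight, in 50 mM Tris pH 7.4 with NaCl, KCl, CaCl2 and MgCl2. 0.5 nM [3H]epibatidine with 10–12 compound concentrations, 1% DMSO final; 300 μM (–)-nicotine defined nonspecific binding. Incubated 4 h at room temperature, then filtered on PEI-soaked GF/B and counted. Nonlinear fit, at least three experiments.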

Mus musculus [2] = assay: Antagonism of nicotine-induced seizures in ICR mouse at 50 mg/kg, sc; format: functional; design: scale not given: the % may be the effect or the level left; conditions: route subcutaneous
Outline: (§1)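 Mice given saline or analog s.c. 10 min before nicotine. Percentage of animals seizing recorded. Dose-response from at least 4 doses with at least 8 mice per dose; AD50 with confidence limits, or % effect at highest dose.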

Mus musculus [3] = assay: Antagonism of nicotine-induced antinociceptive effect in mouse at 30 mg/kg, sc by tail flick assay; format: functional; design: scale not given: the % may be the effect or the level left; conditions: route subcutaneous
Outline: (§2)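 Mice given saline or analog s.c. at varied times before nicotine; tail-flick tested 5 min after nicotine. Baseline latency 2–4 s, cutoff 10 s. %MPE = (test−control)/(10−control)×100. 8–12 mice per dose, at least 4 doses; AD50 with confidence limits from dose-response, or % effect at top dose.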

Mus musculus [4] = assay: Antagonism of nicotine-induced effect in mouse at 30 mg/kg, sc by hot plate assay; format: functional; design: scale not given: the % may be the effect or the level left; conditions: route subcutaneous
Outline: (§3)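 Hot plate held at 55.0 C, mice in a 10 cm glass cylinder. Two control latencies taken at least 10 min apart (normal 8–12 s). Latency scored at jump or paw lick. %MPE = (test−control)/(40−control)×100. Analog given s.c. before nicotine; at least 8 mice per dose; % effect at highest dose.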

[5] = target: Neuronal acetylcholine receptor subunit alpha-7 (Rattus norvegicus, UniProt Q05941); assay: Displacement of [125I]iodoMLA from alpha-7 nAChR in rat cerebral cortex; format: tissue-based
Sequence of Neuronal acetylcholine receptor subunit alpha-7 (Q05941 whole entry): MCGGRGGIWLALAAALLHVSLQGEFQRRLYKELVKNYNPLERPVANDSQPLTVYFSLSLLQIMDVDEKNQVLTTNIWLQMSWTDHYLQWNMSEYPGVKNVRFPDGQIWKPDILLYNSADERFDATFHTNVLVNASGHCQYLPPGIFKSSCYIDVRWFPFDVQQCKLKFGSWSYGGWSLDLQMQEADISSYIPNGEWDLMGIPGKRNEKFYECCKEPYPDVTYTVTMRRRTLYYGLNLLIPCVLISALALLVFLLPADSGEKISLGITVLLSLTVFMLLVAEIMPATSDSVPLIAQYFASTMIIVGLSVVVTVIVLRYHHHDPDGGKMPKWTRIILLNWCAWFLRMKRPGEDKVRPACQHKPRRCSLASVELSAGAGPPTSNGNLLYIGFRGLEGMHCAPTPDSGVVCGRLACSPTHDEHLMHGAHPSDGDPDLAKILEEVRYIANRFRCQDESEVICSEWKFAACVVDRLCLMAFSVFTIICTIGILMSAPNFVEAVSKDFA

Mus musculus [6] = assay: Antagonism of nicotine-induced seizures in sc dosed ICR mouse; format: functional; outline: as §1
Mus musculus [7] = assay: Antagonism of nicotine-induced antinociceptive effect in sc dosed mouse by tail flick assay; format: functional; outline: as §2
Mus musculus [8] = assay: Antagonism of nicotine-induced effect in mouse at 20 mg/kg, sc by hot plate assay; format: functional; design: scale not given: the % may be the effect or the level left; conditions: route subcutaneous; outline: as §3

| SMILES | Ki [1] | Activity (Mus musculus [2]) | Activity (Mus musculus [3]) | Activity (Mus musculus [4]) | Ki [5] | AD50 (Mus musculus [6]) | AD50 (Mus musculus [7]) | Activity (Mus musculus [8]) |
| --- | --- | --- | --- | --- | --- | --- | --- | --- |
| CCN1C[C@]2(COC(=O)c3ccccc3N3C(=O)C[C@@H](C)C3=O)CC[C@H](OC)[C@@]34[C@@H]5C[C@H]6[C@H](OC)[C@@H]5[C@](O)(C[C@@H]6OC)[C@](O)([C@@H](OC)[C@H]23)[C@@H]14 | 0.352 µM | 40% | 10% | 0% | – | – | – | – |
| CCN1C[C@]2(COC(=O)c3ccccc3N3C(=O)CC(C)(C)C3=O)CC[C@H](OC)C34C2[C@H](OC)[C@](O)(C13)[C@@]1(O)C[C@H](OC)[C@H]2C[C@@H]4[C@@H]1[C@H]2OC | 0.602 µM | – | – | – | 0.00178 µM | 10 mg/kg | 1.8 mg/kg | 13% |
| CCN1C[C@]2(COC(=O)c3ccccc3N3C(=O)C(C)[C@H](C)C3=O)CC[C@H](OC)C34C2[C@H](OC)[C@](O)(C13)[C@@]1(O)C[C@H](OC)[C@H]2C[C@@H]4[C@@H]1[C@H]2OC (stereo partly drawn) | 0.321 µM | 0% | – | – | 0.00246 µM | – | 7 mg/kg | 25% |
| CCN1C[C@]2(COC(=O)c3ccccc3N3C(=O)C[C@H](C)C3=O)CC[C@H](OC)[C@@]34[C@@H]5C[C@H]6[C@H](OC)[C@@H]5[C@](O)(C[C@@H]6OC)[C@](O)([C@@H](OC)[C@H]23)[C@@H]14 [METHYLLYCACONITINE] | 0.739 µM | – | – | – | – | 2 mg/kg | 12 mg/kg | 15% |

From ChEMBL document CHEMBL1144563 (Bioorg Med Chem, 2007)
